Only some compounds are listed: those with a hit (about 3% of all), similar ones and a draw of the others.
Apaf-1 inh: inhibitors of human Apaf-1 apoptosome; O14727; reconstituted apoptosome caspase-3 activity, DEVD-Rh110 fluorescence; inhibition, % at 20 µM; 330,000 compounds, 0.71% hits; active = inhibition of at least 40% at 20 µM;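 also: plate controls were DMSO wells for no effect and DEVD-CHO caspase inhibitor wells for full effect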
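Material: reconstituted apoptosome with Apaf-1, cytochrome c, caspase-9, procaspase-3, dATP / Buffer or medium: pH 7.5 Hepes buffer with CHAPS, BSA, DTT / Also added: cytochrome c with DEVD-Rh110 / Schedule: compound with Apaf-1, dATP, procaspase-3 30 min, then 50 min reaction, room temperature / Technique: rhodamine 110 fluorescence at Ex 480/Em 540 nm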
MEKK2 WT-MEK5: raises or lowers MEK5 binding to wildtype human MEKK2 PB1 domain. bead flow cytometry, Alexa488-MEK5 binding to MEKK2 WT; actives lie on both sides. binding response (% of control), % at 10 µM. 290,000 compounds, 1.1% hits; in the data active = binding response below about 67% or above about 130%
UCH37 DUB inh: blocks the human deubiquitinase UCH37; inhibition, % (concentration not given with the values); Q9Y5K5; purified proteasome/UCH37, Ub-AMC cleavage fluorescence; 330,000 compounds, 0.33% hits;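 active = mean inhibition over replicate wells above about 20%, limit read from the data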;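 also: 0% = compound-free wells with enzyme and 100% = wells lacking proteasome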
Target sequence (Q9Y5K5 whole entry, looked up): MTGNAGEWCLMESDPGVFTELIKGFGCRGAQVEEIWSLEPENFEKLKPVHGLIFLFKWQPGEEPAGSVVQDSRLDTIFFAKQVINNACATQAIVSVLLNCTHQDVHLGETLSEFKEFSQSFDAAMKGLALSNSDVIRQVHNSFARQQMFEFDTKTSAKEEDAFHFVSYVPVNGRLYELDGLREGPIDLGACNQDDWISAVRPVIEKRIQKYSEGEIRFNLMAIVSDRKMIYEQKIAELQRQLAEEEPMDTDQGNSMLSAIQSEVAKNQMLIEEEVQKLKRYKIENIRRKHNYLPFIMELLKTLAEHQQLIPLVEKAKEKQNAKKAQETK
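Material: Human UCH37 enzyme supplied as purified proteasome complex | Schedule: 30 min preincubation with enzyme, 25 min cleavage at room temperature | Detection: AMC fluorescence 355/460 nm | Measure: % inhibition of Ub-AMC cleavage fluorescence | Controls: Wells without proteasome as full block, compound-free enzyme plus substrate as uninhibited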
UBC13 polyUb: blocks human UBC13 polyubiquitin chain formation; 330,000 compounds, 0.47% hits; P61088; TR-FRET; inhibition, % at 20 µM; in the data active = inhibition above about 45%, passing the limit was not always enough
Target sequence (P61088 whole entry, looked up): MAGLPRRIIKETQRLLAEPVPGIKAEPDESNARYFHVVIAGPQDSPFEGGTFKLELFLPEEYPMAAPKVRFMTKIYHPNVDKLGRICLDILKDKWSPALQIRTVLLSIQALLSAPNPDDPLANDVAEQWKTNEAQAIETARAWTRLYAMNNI
MEKK3 PB1 HTS: modulators (inhibitors or enhancers) of MEK5 binding to human MEKK3 PB1 domain; Q99759; bead-based flow cytometry, Alexa488-MEK5 binding to MEKK3; actives lie on both sides; 0 = blocked by unlabeled MEK5, 100 = vehicle; 290,000 compounds, 1.4% hits; binding response (% of control), % at 10 µM;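 active = binding response more than 3 SD above or below the average of its plate-row segment, actives on both sides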;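 also: Alexa488 bead fluorescence after subtracting the streptavidin-only scavenger bead signal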
MEKK2 mut-MEK5: signal of MEK5 binding to mutant human MEKK2 PB1 domain; bead flow cytometry, Alexa488-MEK5 binding to MEKK2 mutant; 290,000 compounds, 0.35% hits; percent response, % at 10 µM; in the data active = percent response above about 24%, passing the limit was not always enough
Active calls of the source: *; [ ] = dose if it differs, or a comment.

Results for CCOC(=O)c1c(NC(=O)CN2C(=O)NC3(CCCCC3C)C2=O)sc(C(=O)N(C)C)c1C (centres undefined) ?
Apaf-1 inh: -3; UCH37 DUB inh: 4; UBC13 polyUb: 1

How did CCOC(=O)/C(=C\C=C1/Sc2ccccc2N1CC)C(C)=O do in these assays?
MEKK2 WT-MEK5: 68; UCH37 DUB inh: 15; MEKK3 PB1 HTS: 80; MEKK2 mut-MEK5: -5

How did CC(=NOC(=O)c1cccc(Cl)c1)c1nccs1 do in these assays?
UCH37 DUB inh: -1

What do the screens show for `Cc1ccc(-c2csc(NC(=O)CSc3nnc4c(n3)[nH]c3ccccc34)n2)cc1`?
MEKK2 WT-MEK5: 76; UCH37 DUB inh: 5; MEKK3 PB1 HTS: 83; MEKK2 mut-MEK5: -6

What do the screens show for `CCN(CC)c1cccc(OCC(=O)N(C)CCC#N)c1`?
Apaf-1 inh: 19; UCH37 DUB inh: -5; UBC13 polyUb: -10; MEKK3 PB1 HTS: 89; MEKK2 mut-MEK5: 73*

How did O=C(NN=C1CCS(=O)(=O)c2ccc(F)cc21)c1cccnc1 do in these assays?
UCH37 DUB inh: 3

Results for Cc1cc(C)n(CC(O)COc2ccc3ccccc3c2)n1 (centres undefined) ?
Apaf-1 inh: 2; MEKK2 WT-MEK5: 84; UCH37 DUB inh: 4; UBC13 polyUb: -10; MEKK3 PB1 HTS: 90; MEKK2 mut-MEK5: -10

What do the screens show for `N#CCCN(C(=O)COC(=O)C12CC3CC(CC(O)(C3)C1)C2)c1ccc(F)cc1`?
Apaf-1 inh: 43*; UCH37 DUB inh: 6; UBC13 polyUb: 14

Results for Cc1ccc2[nH]c(C)c(/C=C/c3cc[n+](C)cc3)c2c1 ?
Apaf-1 inh: 12; MEKK2 WT-MEK5: 118; UCH37 DUB inh: 22*; UBC13 polyUb: inactive; MEKK3 PB1 HTS: 97; MEKK2 mut-MEK5: -17

What do the screens show for `C/C=C/C(=O)Nc1cccc(C2=NOC3(C2)C[C@H](C(N)=O)N(C(=O)c2ccccc2C(=O)c2ccccc2)C3)c1` (some centres undefined)?
Apaf-1 inh: 7; MEKK2 WT-MEK5: 95; UCH37 DUB inh: 2; UBC13 polyUb: 52*; MEKK3 PB1 HTS: 75; MEKK2 mut-MEK5: -6

Results for COc1ccc(-n2nc(C(=O)NCC(=O)NC3CCCCCC3)c3ccccc3c2=O)c(OC)c1 ?
Apaf-1 inh: 48*; MEKK2 WT-MEK5: 106; UCH37 DUB inh: 2; UBC13 polyUb: 9; MEKK3 PB1 HTS: 103; MEKK2 mut-MEK5: 5

How did Fc1ccccc1/C=N/Nc1ncnc2ccccc12 do in these assays?
Apaf-1 inh: -2; MEKK2 WT-MEK5: 99; UBC13 polyUb: -1; MEKK3 PB1 HTS: 105; MEKK2 mut-MEK5: 0

What do the screens show for `CCOCCCNC(=O)c1cc2c(s1)-c1ccccc1SC2`?
Apaf-1 inh: 6; MEKK2 WT-MEK5: 101; UCH37 DUB inh: -3; UBC13 polyUb: 9; MEKK3 PB1 HTS: 101; MEKK2 mut-MEK5: -1

Results for COC(=O)c1c(C)oc(C)c(C(=O)OC)c1=O ?
Apaf-1 inh: -4; MEKK2 WT-MEK5: 100; UCH37 DUB inh: 2; UBC13 polyUb: 5; MEKK3 PB1 HTS: 102; MEKK2 mut-MEK5: 5

What do the screens show for `CCN(CC)c1ccc(C=NNC(=O)CN2CCCc3ccccc32)cc1`?
UCH37 DUB inh: -74

Results for COc1ccc(C(c2nnnn2C2CCCCC2)N2CCN(c3ccc(OC)cc3)CC2)cc1 (centres undefined) ?
Apaf-1 inh: 14; MEKK2 WT-MEK5: 101; UCH37 DUB inh: 1; UBC13 polyUb: 0; MEKK3 PB1 HTS: 101; MEKK2 mut-MEK5: -3

How did CCOc1ccccc1CNC(=O)C1CCCN(c2nc3ccccc3o2)C1 (centres undefined) do in these assays?
MEKK2 WT-MEK5: 74; MEKK3 PB1 HTS: 68*[inhibitor]; MEKK2 mut-MEK5: -14

How did Cc1ccc(CNC(=O)c2cc(-c3ccccc3)n(Cc3cc(C)no3)n2)cc1 do in these assays?
Apaf-1 inh: 15; UCH37 DUB inh: 24*; UBC13 polyUb: 5

How did CCOc1ccccc1NC(=O)Cn1c(=O)n(-c2ccccc2)c(=O)c2oc3ccccc3c21 do in these assays?
Apaf-1 inh: 0; MEKK2 WT-MEK5: 5.0*; UCH37 DUB inh: -6; UBC13 polyUb: -8; MEKK3 PB1 HTS: 96; MEKK2 mut-MEK5: 10

What do the screens show for `Cc1cc(C)n2nc(C)c(Br)c2n1`?
Apaf-1 inh: -3; MEKK2 WT-MEK5: 97; UCH37 DUB inh: 0; UBC13 polyUb: -11; MEKK3 PB1 HTS: 99; MEKK2 mut-MEK5: -2

How did O=C(CNC(=O)Cn1ccc2ccccc2c1=O)NCCCN1CCN(c2cccc(Cl)c2)CC1 do in these assays?
Apaf-1 inh: 13; MEKK2 WT-MEK5: 120; UCH37 DUB inh: 2; UBC13 polyUb: 15; MEKK3 PB1 HTS: 110; MEKK2 mut-MEK5: 6

What do the screens show for `O=C(CSc1nnc(-c2cccnc2)n1-c1ccc(SC(F)F)cc1)N1CCCc2ccccc21`?
Apaf-1 inh: 8; MEKK2 WT-MEK5: 103; UCH37 DUB inh: 4; UBC13 polyUb: -6; MEKK3 PB1 HTS: 97; MEKK2 mut-MEK5: -1

How did COc1cccc(/C(O)=C2/C(=O)C(=O)N(CCCN3CCOCC3)C2c2ccncc2)c1 (centres undefined) do in these assays?
Apaf-1 inh: 2; MEKK2 WT-MEK5: 104; UCH37 DUB inh: 20*; UBC13 polyUb: 0; MEKK3 PB1 HTS: 105; MEKK2 mut-MEK5: 5

Results for O=Cc1cc(N=Nc2ccc(S(=O)(=O)O)cc2)ccc1O ?
Apaf-1 inh: 20; UCH37 DUB inh: 21*; UBC13 polyUb: -40

Results for O=C1Nc2ccccc2N2CCCC12 (centres undefined) ?
Apaf-1 inh: 78*; MEKK2 WT-MEK5: 84; UBC13 polyUb: -35; MEKK3 PB1 HTS: 92; MEKK2 mut-MEK5: -10

Results for COc1ccc2[nH]c(=O)c(CN(C(=O)c3cccnc3)c3ccc(C)cc3C)cc2c1 ?
Apaf-1 inh: -14; MEKK2 WT-MEK5: -3.0*; UCH37 DUB inh: -82; UBC13 polyUb: 21; MEKK3 PB1 HTS: 102; MEKK2 mut-MEK5: 4

What do the screens show for `O=C(NN=Cc1ccc(OC(=O)c2ccccc2Cl)cc1)c1cc(O)cc(O)c1`?
UCH37 DUB inh: 22*

Assay outcomes as filed in PubChem BioAssay.
